Jurkat viability – cytotoxicity toward Jurkat T cells, primary screen, cytotoxicity control, cell-based, Jurkat E6.1, 60K MLSMR library | 1.2% of 56,000 active | AID 463, 2006 | inhibition, % at 4 µM | Jurkat E6.1 viability, ATP luminescence, 48 h;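 active = inhibition above the mean inhibition of all tested compounds plus 3 SD, cut at about 28% in these data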
HEK293 NFkB inh – inhibitors of PMA/ionomycin-induced NF-kB reporter, primary screen, antigen receptor NF-kB inhibitor project, cell-based, HEK-293 luciferase reporter, luminescence. 0.21% of 62,000 active. HEK-293 NF-kB luciferase reporter. AID 465, 2006. inhibition, % at 3 µM;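 active = inhibition above the mean of all tested compounds plus 3 SD, cut at about 40% in these data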;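 also: 0% = stimulated DMSO wells and 100% = 10 µM reference inhibitor 5653914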
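Signal: luciferase luminescence; Material: HEK-293 cells with stable firefly luciferase reporter driven by four HIV NF-kB elements; Probe or stimulus: PMA with ionomycin; Replication: tested once; Times: 1 h compound pretreatment, then 16 h stimulation at 37 °C, 5% CO2; Benchmarks: DMSO and 10 µM reference inhibitor; Evaluation: per-plate % inhibition versus controls.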
mHtt clearance – clearance of mutant huntingtin inclusions, primary screen, imaging, HeLa Exon1htt(103Q)mCFP, confocal imaging. aggregate imaging; zero = plate's median compound well. inhibition, % at 1.5 µM. 0.42% of 47,000 active. AID 853, 2007;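 active = inhibition of aggregate fluorescence above about 70%, also judged a hit by eye on the cell image, limit read from the data, passing the limit was not always enough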;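 also: cells exposed to compound for three days before fixation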
D1 mod – D1 CRE-luciferase signal change, two-sided – cell-based, HEK293 D1, dopamine EC30, D1 allosteric modulator project, primary screen; 5.9% of 58,000 active; D(1A) dopamine receptor (Homo sapiens), P21728; AID 641, 2007; B-score at 10 µM; dopamine EC30 potentiation; actives deviate in either direction;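 active = luminescence count or its row- and column-corrected plate score outside the 99.7% band of the plate's sample wells, on either side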
M1 antagonist – antagonists of rat M1 muscarinic receptor; Muscarinic acetylcholine receptor M1 (Rattus norvegicus), P08482; CHO-M1 cells, Fluo-4 calcium, ACh EC80 antagonist mode; stronger effect = lower value; B-score at 10 µM; 3.4% of 64,000 active; AID 628, 2007;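 active = calcium fluorescence response, raw or row-and-column corrected B-score, differing from the plate sample mean either way at a set confidence level, mostly lower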
Target sequence (P08482 whole entry, looked up): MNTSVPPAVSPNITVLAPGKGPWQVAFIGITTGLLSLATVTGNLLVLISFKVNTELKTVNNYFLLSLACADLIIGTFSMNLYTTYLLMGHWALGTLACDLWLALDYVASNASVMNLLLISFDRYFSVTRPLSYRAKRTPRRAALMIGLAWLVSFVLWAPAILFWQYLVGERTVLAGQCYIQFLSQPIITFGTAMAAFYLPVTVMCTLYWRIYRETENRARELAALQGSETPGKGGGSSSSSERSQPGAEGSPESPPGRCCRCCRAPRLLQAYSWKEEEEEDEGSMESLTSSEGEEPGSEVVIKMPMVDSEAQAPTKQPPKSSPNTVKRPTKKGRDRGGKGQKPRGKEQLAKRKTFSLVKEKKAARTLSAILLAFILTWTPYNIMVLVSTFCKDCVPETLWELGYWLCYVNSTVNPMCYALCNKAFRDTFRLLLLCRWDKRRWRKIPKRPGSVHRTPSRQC
M1 agonist – M1 muscarinic receptor agonists, primary screen, CHO-M1 cells, Fluo-4 calcium, agonist mode; AID 626, 2007; B-score at 10 µM; Fluo-4 calcium fluorescence; stronger effect = higher value; 3% of 64,000 active;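 active = fluorescence rise, raw or as B-score row- and column-corrected plate score, outside the 99.7% band of its plate's samples, either direction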
D1 mod confirm – D1 receptor positive allosteric modulators, retest, confirmation, cell-based, HEK293 D1, CRE-luciferase, duplicate | shares compounds with D1 mod | dopamine EC30 potentiation; stronger effect = higher value | AID 642, 2007 | luminescence at 10 µM | 88% of 2,200 active;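 active = luminescence in either of two replicates above the same-plate mean plus 3 SD of the low-dose dopamine control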
D1 no dopamine – D1 receptor agonism without dopamine, confirmation, mechanism study for D1 allosteric modulator project, cell-based, HEK293 D1, CRE-luciferase, secondary assay 1 | 0.8% of 1,900 active | luminescence, no dopamine; stronger effect = higher value | shares compounds with D1 mod | luminescence at 10 µM | AID 646, 2007; in the data active = luminescence above about 3900
Isoprot counter – isoproterenol response counter-screen activity for D1 modulators | shares compounds with D1 mod | HEK293 D1 CRE-luciferase, isoproterenol EC30 counter-screen; stronger effect = higher value | luminescence at 10 µM | 63% of 2,200 active | AID 647;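 active = luminescence in either replicate above plate mean of wells with a partly effective reference agonist dose plus 3 SD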;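 also: isoproterenol raises cAMP through native beta-adrenoceptor Gs so signal bypasses D1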
Starred values were filed as active, the others as inactive. The list is not random: actives were taken first. Their share in the collection is about 9.5%.

`COc1cccc(-c2nnc(NC(=O)c3ccc(S(=O)(=O)N4CC(C)OC(C)C4)cc3)o2)c1` (stereo unspecified) gave Jurkat viability 4, HEK293 NFkB inh 29, mHtt clearance 41, D1 mod 2.8*, M1 antagonist 0.26, M1 agonist 1, D1 mod confirm 5492, D1 no dopamine 1692 and Isoprot counter 2396.
COc1ccccc1NC(=O)CC1Nc2ccccc2NC1=O (stereo unspecified) was read as Jurkat viability 8, HEK293 NFkB inh 11, D1 mod 3.7*, M1 antagonist 0.11, M1 agonist -0.65, D1 mod confirm 6444*, D1 no dopamine 1504 and Isoprot counter 3404.
CCCn1c(SCc2ccc(Cl)cc2)nc2c1c(=O)[nH]c(=O)n2C was read as Jurkat viability 5, HEK293 NFkB inh 18, mHtt clearance 21, D1 mod 5.2*, M1 antagonist -0.12, M1 agonist 1.7, D1 mod confirm 11480* and Isoprot counter 3456*.
`COc1ccc(NC(=O)CN(C)C(=O)c2ccc(C)s2)cc1` gave mHtt clearance 9.
COc1ccc(-c2nc(C#N)c(NC(C)c3ccccc3)o2)cc1OC (stereo unspecified) was read as Jurkat viability 1, HEK293 NFkB inh 2, mHtt clearance 0, D1 mod 6.8*, M1 antagonist 0.23, M1 agonist 0.15, D1 mod confirm 12956* and Isoprot counter 2672.
Screening CC(=O)c1ccc(NC(=O)c2ccc(S(=O)(=O)N3CCCC3)cc2)cc1 returned Jurkat viability -2, HEK293 NFkB inh 7, mHtt clearance 16 and D1 mod -0.015.
Screening COc1ccc(-n2c(Cc3cccn3C)nnc2SCC(=O)Nc2ccc(C)cc2C)cc1 returned Jurkat viability 2, HEK293 NFkB inh 10, D1 mod 17*, M1 antagonist 0.77, M1 agonist 0.011, D1 mod confirm 4936, D1 no dopamine 1328 and Isoprot counter 2312.
CN(C)S(=O)(=O)c1ccc(C(=O)OCC(=O)c2ccc(OC(F)F)cc2OC(F)F)cc1 was read as Jurkat viability -2, HEK293 NFkB inh 12, mHtt clearance 50, D1 mod 0.31, M1 antagonist -0.34 and M1 agonist 0.86.
COc1ccccc1CC(NC(C)=O)C(=O)N1CCN(C(=O)Nc2ccccc2Cl)CC1 (stereo unspecified) was read as HEK293 NFkB inh 18, D1 mod -0.51, M1 antagonist -0.14 and M1 agonist -0.19.
COC(=O)c1cccc(N2C(=O)C(Cl)=C(N3CCOCC3)C2=O)c1 was read as Jurkat viability -4, HEK293 NFkB inh 18, D1 mod 4.7*, M1 antagonist 1.3, M1 agonist -0.17, D1 mod confirm 5740*, D1 no dopamine 1648 and Isoprot counter 2228.
COC(=O)CN(c1ccc(OC)cc1)S(=O)(=O)c1ccc(OC)c(OC)c1 was read as Jurkat viability -3, HEK293 NFkB inh 9, mHtt clearance -36, D1 mod 3*, M1 antagonist 0.49, M1 agonist -0.11, D1 mod confirm 10376*, D1 no dopamine 1508 and Isoprot counter 3068*.
For CC(C)Cc1cc(-c2ccco2)c(C#N)c(N)n1 the results were Jurkat viability 0, HEK293 NFkB inh 18, mHtt clearance -16, D1 mod 28*, M1 antagonist 0.2, M1 agonist -0.16, D1 mod confirm 29116*, D1 no dopamine 1732 and Isoprot counter 4780*.
`O=C(COC(=O)c1cc(S(=O)(=O)N2CCOCC2)ccc1Cl)Nc1ccc2c(c1)OCO2` gave Jurkat viability -5, HEK293 NFkB inh 1, D1 mod 0.25, M1 antagonist 0.66 and M1 agonist 0.2.
`CCOc1ncccc1C(=O)Oc1ccc2c(c1)OCO2` gave Jurkat viability -7, HEK293 NFkB inh 2, mHtt clearance -27, D1 mod 3.2*, M1 antagonist 1.7, M1 agonist -1.1, D1 mod confirm 8328*, D1 no dopamine 2048 and Isoprot counter 2964*.
c1ccc(-n2ncc3c(N4CCN(CCOc5cccc6ccccc56)CC4)ncnc32)cc1 was read as mHtt clearance 6.
O=C(c1cccc(F)c1)N1CCc2ccccc2C1 was read as Jurkat viability -9, HEK293 NFkB inh 6, mHtt clearance -19, D1 mod 4.6*, M1 antagonist -1.4, M1 agonist -0.26, D1 mod confirm 9556*, D1 no dopamine 12280* and Isoprot counter 3248.
Screening Brc1ccc(-c2nnc3n2-c2ccccc2CC3)cc1 returned Jurkat viability -6, HEK293 NFkB inh 1, D1 mod 3.9*, M1 antagonist -0.88, M1 agonist -0.21, D1 mod confirm 13056*, D1 no dopamine 1744 and Isoprot counter 3620*.
Screening COc1ccc(CN2C(=O)CCC2(C)C(=O)NC2CCCCCC2)cc1 (stereo unspecified) returned Jurkat viability 9, HEK293 NFkB inh 12, mHtt clearance 12, D1 mod -0.21, M1 antagonist 0.15 and M1 agonist 0.49.
`CCOC(=O)C1=C(C)NC(C)=C(C(=O)OCC)C1C(=O)OCC(=O)c1ccc2c(c1)OCCO2` gave Jurkat viability 3, HEK293 NFkB inh 1, D1 mod 10*, M1 antagonist -0.94, M1 agonist 0.27, D1 mod confirm 7616*, D1 no dopamine 1608 and Isoprot counter 3568*.
Screening Cc1csc2c(C#N)c(=O)c3c(n12)CCC3 returned Jurkat viability -1, HEK293 NFkB inh 6, mHtt clearance -33, D1 mod 4.4*, M1 antagonist 0.35, M1 agonist -0.19, D1 mod confirm 6564*, D1 no dopamine 1476 and Isoprot counter 2560.
For c1ccc2c(c1)oc1c(N3CCN(Cc4ccc5c(c4)OCO5)CC3)ncnc12 the results were Jurkat viability 10, HEK293 NFkB inh 1, mHtt clearance -80, D1 mod -0.26, M1 antagonist -2.5 and M1 agonist 0.78.
